# Results from different studies.
# Target: Dual specificity mitogen-activated protein kinase kinase 2 (MAP2K2, Homo sapiens, UniProt P36507)
Compound,effect on,method,concentration,remaining binding [%]
C=CC(=O)N1CCC(C(=O)NCC(=O)N2CCN(c3nc(-c4cnc(N)nc4C(F)F)nc(N4CCOCC4)n3)CC2)CC1,binding,competition with immobilised ligand,1 µM,59
O=C(NCC1CCOCC1)c1n[nH]cc1NC(=O)c1c(F)cccc1F,binding,competition with immobilised ligand,1 µM,100
N#Cc1ccccc1CSc1nnc2c(n1)[nH]c1ccccc12,binding,competition with immobilised ligand,10 µM,87
CN(C)c1nccc(-c2cnc3ncccn23)n1,binding,,1 µM,65
CC(C)(C)c1ccc(-c2nc(CBr)nn2-c2cccc(O)c2)cc1,cell-free assay,competition with immobilised ligand,10 µM,90
CN(c1nccc(-c2cnn3ncccc23)n1)C1CC1,binding,,1 µM,100
CNC(=O)[C@@H]1CC[C@@H](n2c(-c3ccc4cnccc4c3)nc3ccc(C(=O)NCc4cccc(C(N)=O)c4)cc32)C1,binding,competition with immobilised ligand,1 µM,79
Cc1noc([C@H]2C[C@@H](c3ccc(C(F)(F)F)cc3)CN(C(=O)N3CCS(=O)(=O)C3)C2)n1,cell-free assay,competition with immobilised ligand,1 µM,90
N[C@@H]1CCN(c2nccc(-c3cnn4ncccc34)n2)C1,binding,,1 µM,84
Cc1c(NC(=O)c2cc(C(N)=O)nc3cc(F)ccc23)c(C(F)(F)F)nn1Cc1ccc(C(C)(C)C)cc1,cell-free assay,competition with immobilised ligand,1 µM,100
CCN1CCN(Cc2ccc(C(=O)Nc3ccc(C)c(Oc4ccc5c(c4)CC(=O)N5)c3)cc2C(F)(F)F)CC1,binding,competition with immobilised ligand,1 µM,100
O=C(NCCCN1CCOCC1)c1ccc(Nc2nccc(-c3cc4ccccc4s3)n2)cc1,binding,competition with immobilised ligand,1 µM,79
C[C@@H]1CN(c2ccc3ncc(-c4ccc5[nH]nc(C6CC6)c5c4)n3n2)C[C@H](C)O1,binding,competition with immobilised ligand,0.5 µM,100
O=C(Nc1cccnn1)N1CC(C/C=C/c2cncc(Oc3ccc(C(F)(F)F)cn3)n2)C1,cell-free assay,competition with immobilised ligand,1 µM,95
Nc1ncc2c(n1)-c1c([nH]c3ccc(C#CC4CC4)cc13)CCCC2,binding,competition with immobilised ligand,1 µM,96
C[C@@]1(Cc2ccc(C#N)cc2)C(=O)N(c2cc(Cl)cc(Cl)c2)c2ncc(C(=O)NC3(c4nc(C5CCC5)no4)CC3)n21,cell-free assay,competition with immobilised ligand,1 µM,99
CN(C)c1ncc(F)c(-c2cnn3ncccc23)n1,binding,,1 µM,74
O=C(c1ccc(Nc2nccc(-c3cc4ccccc4s3)n2)cc1)N1CCC(N2CCCC2)CC1,binding,competition with immobilised ligand,1 µM,60
CN(C)CC#Cc1ccc(OCCCc2sc(N3CCc4cccc(C(=O)Nc5nc6ccccc6s5)c4C3)nc2C(=O)O)c(F)c1,cell-free assay,competition with immobilised ligand,1 µM,100
Cc1cnc(Nc2ccc(C(=O)N3CCC(N4CCCC4)CC3)cc2)nc1-c1cc2ccccc2s1,binding,competition with immobilised ligand,1 µM,26
CC(=O)N1CCC(c2ccc(C(=O)NC(=N)N)cc2C(F)(F)F)CC1,cell-free assay,competition with immobilised ligand,1 µM,96
CN(CCCC(F)(F)F)c1nccc(-c2cnn3ncccc23)n1,binding,,1 µM,100
CC(=O)c1c(NS(C)(=O)=O)c2cc(-c3ccc(Cl)cc3)c(-c3ccc(Cl)cc3Cl)nc2n(C)c1=O,cell-free assay,competition with immobilised ligand,1 µM,100
Cc1cnn2ncc(-c3ccnc(N(C)C)n3)c2c1,binding,,1 µM,100
